# PGC1a acetyl inh = lowers PGC1a acetylation signal in U2OS cells; AlphaScreen anti-acetyl-lysine; with virally co-expressed GCN5 acetyltransferase; 350,000 compounds, 0.17% hits; AID 651687; inhibition, % at 15.6 µM;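 active means every replicate shows inhibition of at least 40%; inconclusive means mean inhibition at least 40% but some replicate below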
# DENV2 CPE = DENV2-induced cell death inhibition. 350,000 compounds, 1.7% hits. AID 651640. DENV2-infected cells, cytopathic effect rescue, plate reader. CPE inhibition, % at 9.99 µM; in the data active means CPE inhibition above about 20%, passing the limit was not always enough; inconclusive means no clear call, values can overlap the other calls; tested in BHK-21 cells
# C2C12 statin = protects C2C12 myotubes from simvastatin toxicity; 330,000 compounds, 0.78% hits; rescue of ATP level, % at 7.49 µM; ATP luminescence, 48 h; scaled: DMSO 0, geranylgeraniol control 100;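 active means mean ATP rescue above about 67%, or every replicate alone reaching that limit, limit read from the data, passing the limit was not always enough; inconclusive means no clear call, values can overlap the other calls; inactive means mean under the limit and some replicate under it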;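 further: myotubes were challenged with 10 µM simvastatin during compound exposure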
# S100A4 inh HTS = inhibitors of human S100A4 binding to myosin IIA peptide. inhibition, % at 10.7 µM. 360,000 compounds, 0.14% hits. S100A4/TAMRA-MyoIIA peptide fluorescence polarization. P26447. AID 652163;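 active means mean inhibition of at least 70% across replicates, with every replicate also reaching that level; inconclusive means mean inhibition reaches 70% but some replicates fall short; inactive means mean inhibition below 70%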
# Target sequence (P26447 whole entry, looked up): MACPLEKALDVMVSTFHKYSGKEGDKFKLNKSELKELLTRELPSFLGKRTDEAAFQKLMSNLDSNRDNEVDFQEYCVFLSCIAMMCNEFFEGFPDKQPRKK
#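 Material: human S100A4 monomer with TAMRA-labelled myosin IIA peptide; buffer or medium: HEPES pH 7.2 with CaCl2, KCl, NaCl, DTT, Triton; compound dosing: one concentration per compound; schedule: 5 min incubation before reading; benchmarks: neutral control DMSO, positive control TFP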
# SIRT5 inh = sirtuin-5 (human) deacylase inhibition. Purified SirT5, succinyl-peptide AMC, trypsin-coupled fluorescence. inhibition, % at 15 µM. 330,000 compounds, 1.1% hits; in the data active means inhibition above about 15%; inconclusive means no clear call, values can overlap the other calls
# Target sequence (Q9NXA8 whole entry, looked up): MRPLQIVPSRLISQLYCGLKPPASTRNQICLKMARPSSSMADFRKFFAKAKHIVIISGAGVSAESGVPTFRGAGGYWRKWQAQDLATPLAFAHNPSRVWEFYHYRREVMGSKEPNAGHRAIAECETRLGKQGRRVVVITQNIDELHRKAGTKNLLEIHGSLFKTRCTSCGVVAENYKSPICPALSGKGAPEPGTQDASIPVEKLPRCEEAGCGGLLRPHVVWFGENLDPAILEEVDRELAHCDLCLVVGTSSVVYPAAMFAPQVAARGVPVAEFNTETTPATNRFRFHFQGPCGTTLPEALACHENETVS
# A number is an active result; i = inactive; ? = inconclusive; nt = not tested or not shown. A selection: hits, their analogues and other compounds. The true share with any hit is near 2.9%.
SMILES,PGC1a acetyl inh,DENV2 CPE,C2C12 statin,S100A4 inh HTS,SIRT5 inh
CC1Cc2ccccc2N1S(=O)(=O)c1cnc(Cl)c(Br)c1 (stereo unspecified),i,64.8,nt,i,i
C[C@@H]1CN([C@H](C)CO)C(=O)CCCn2nncc2CO[C@@H]1CN(C)C(=O)Nc1ccccc1C(F)(F)F,i,i,i,i,i
CO[C@@H]1CN(C)C(=O)c2ccc(NC(=O)CC(F)(F)F)cc2OC[C@H](C)N(C(C)=O)C[C@@H]1C,i,108,nt,i,nt
O=S(=O)(O)c1ccc(O)c2cc(Nc3ccccc3)ccc12,i,i,i,i,62.8
CS(=O)(=O)c1nc(S(=O)(=O)c2ccc(Cl)cc2)c(N2CCC(O)CC2)s1,i,i,85,i,i
CN1CCN(C(=O)C[C@@H]2CC[C@H]3[C@@H](COc4ccc(NC(=O)c5cscn5)cc4C(=O)N3C)O2)CC1,i,i,i,i,i
CS(=O)(=O)N1CC2(C1)[C@@H](c1ccccc1)[C@@H](CO)N2Cc1ccccn1,i,i,nt,i,i
Clc1ccc(N2COC3c4cccc5cccc(c45)C32)cc1 (stereo unspecified),i,nt,i,nt,nt
COc1ccc2c3c(n(C)c2c1)[C@@H](CO)N(C(=O)C1CCCC1)CC31CCN(C(=O)Nc2cccc(F)c2)CC1,nt,i,nt,i,i
O=C(C[C@H]1C[C@H]2c3cc(NC(=O)Nc4ccc(C(F)(F)F)cc4)ccc3O[C@H]2[C@H](CO)O1)NCc1ccccn1,i,i,i,i,i
CCOC(=O)C[C@H]1c2cc(F)ccc2S(=O)(=O)N1c1ccccc1,i,i,i,i,i
COc1ccc2c3c([nH]c2c1)[C@H](CO)N(C(=O)C1CCC1)CC31CCN(Cc2nccs2)CC1,nt,40.6,nt,i,i
CC(C(=O)Nc1ccc(C(=O)O)c(O)c1)N1C(=O)/C(=C\c2ccco2)SC1=S (stereo unspecified),i,nt,126,nt,nt
C[C@@H]1CN([C@H](C)CO)C(=O)c2cc(-c3ccccc3F)cnc2O[C@@H]1CN(C)Cc1ccccc1F,i,i,i,i,i
COc1ccc(S(=O)(=O)Nc2ccc3c(c2)C(=O)N([C@@H](C)CO)C[C@@H](C)[C@@H](CN(C)S(=O)(=O)c2cccs2)OCCCC[C@@H](C)O3)cc1,i,i,i,i,i
CC(C)c1cn(CC[C@H]2CC[C@H](NS(=O)(=O)c3ccc(F)cc3)[C@@H](CO)O2)nn1,i,i,i,i,20
COc1ccc2c3c(n(C)c2c1)[C@H](CO)N(C(C)=O)CC31CN(C(=O)Nc2ccccc2F)C1,i,i,nt,i,i
C[C@@H]1CN([C@@H](C)CO)C(=O)c2cc(NS(=O)(=O)c3ccc(F)cc3)ccc2O[C@H]1CN(C)S(=O)(=O)c1cccs1,i,46.2,?,i,i
COc1cccc(S(=O)(=O)N(C)C[C@H]2Oc3cc(C#CCN(C)C)ccc3S(=O)(=O)N([C@@H](C)CO)C[C@H]2C)c1,i,i,i,i,i
N#Cc1c2n(c3c(=O)n(Cc4ccc(Cl)cc4)cnc13)CCCCC2,i,nt,95,nt,nt
Cc1ccccc1-c1cnc(C(O)c2cccc(C)c2C)[nH]1 (stereo unspecified),i,21,i,i,i
CC1(C)Oc2ccc3ccc(=O)oc3c2C[C@H]1O[C@@H]1O[C@H](CO)[C@@H](O)[C@H](O)[C@H]1O,nt,41,i,i,nt
COc1ccc(CNC(=O)CN2C(=O)C3C4C=CC(C4)C3C2=O)cc1 (stereo unspecified),nt,i,nt,i,109.3
CCCNC(=O)C[C@@H]1C[C@@H]2c3cc(NS(=O)(=O)c4cccc(OC)c4)ccc3O[C@@H]2[C@@H](CO)O1,i,i,i,i,i
CN1C(=O)c2cc(NC(=O)C3CC3)ccc2OC[C@@H]2O[C@H](CC(=O)NCc3ccccc3F)CC[C@H]21,nt,i,nt,i,i
SMILES,PGC1a acetyl inh,DENV2 CPE,C2C12 statin,S100A4 inh HTS,SIRT5 inh
CCCN1C[C@@H](C)[C@H](OC)CN(C)C(=O)c2cc(NC(=O)NC3CCCCC3)ccc2OC[C@@H]1C,nt,i,i,i,i
COCC(=O)N1CC(=O)N2[C@H](CO)[C@@H](c3ccc(Br)cc3)[C@H]2C1,i,i,nt,i,i
C[C@@H]1CN([C@H](C)CO)C(=O)c2cc(NC(=O)NC3CCCCC3)ccc2O[C@H]1CN(C)CC1CCCCC1,i,i,i,i,i
O=C(Cc1ccc(Cl)cc1)c1ccc(O)cc1,i,i,nt,i,i
O=C(CCC(=O)Nc1cccc(Cl)c1)N/N=C/c1cc([N+](=O)[O-])ccc1O,i,nt,nt,i,15
COC(=O)C[C@@H]1CC[C@H]2[C@@H](COc3ccc(NC(=O)c4cnccn4)cc3C(=O)N2C)O1,i,i,i,i,i
Cc1ccc(S(=O)(=O)N2CCOCC2)cc1NC(=O)CN(C)CC(=O)Nc1cccc(F)c1,nt,83,i,i,nt
C[C@@H]1CN([C@H](C)CO)C(=O)c2cccc(NC(=O)Nc3ccc(C(F)(F)F)cc3)c2O[C@@H]1CN(C)C(=O)Nc1ccc2c(c1)OCO2,i,40.9,i,nt,nt
Cc1noc(C)c1NC(=O)Nc1cccc2c1O[C@@H](CN(C)Cc1ccncc1)[C@H](C)CN([C@@H](C)CO)C2=O,i,i,i,i,i
COc1ccc(S(=O)(=O)Nc2ccc3c(c2)C(=O)N([C@H](C)CO)C[C@H](C)[C@H](CN(C)S(=O)(=O)c2cccs2)OCCCC[C@@H](C)O3)cc1,i,i,i,i,i
CC(C)CC(=O)N1CCN(Cc2ccccc2[N+](=O)[O-])CC1,i,i,nt,i,32
COc1ccc(NC(=O)N2CCCCN3[C@H](C2)[C@@H](c2ccc(-c4ccccc4F)cc2)[C@@H]3CO)cc1,i,i,i,i,i
CCC(CC)CN1CCC(CN2C(=O)C(=O)NC[C@@H]2[C@@H](C)CC)CC1,i,i,i,i,i
Brc1ccc(OCc2nnc(SCC3CCCCC3)o2)cc1,i,29,nt,i,i
CC(C)CC#Cc1ccc2c(c1)O[C@@H](CN(C)S(=O)(=O)c1cccc(F)c1)[C@H](C)CN([C@H](C)CO)S2(=O)=O,i,i,i,i,19
O=S(=O)(NC[C@@H]1CC[C@H]2[C@H](CN2Cc2cccc(-c3ccccn3)c2)O1)c1ccccc1,i,i,nt,i,18.0
C[C@@H]1CN([C@@H](C)CO)C(=O)c2cc(NS(=O)(=O)c3cccs3)ccc2O[C@@H](C)CCCCO[C@@H]1CN(C)C(=O)CCCN(C)C,i,46,nt,i,i
COc1ccc2c(c1)/C(=C/c1cc(OC)c(OC)c(OC)c1)C(=O)N2,i,29.5,nt,i,i
CCNC(=O)[C@@H]1[C@@H](CO)[C@@H]2Cn3c(ccc(/C=C/c4ccccc4)c3=O)[C@@H]2N1C(C)=O,i,62,i,i,i
CCOc1cccc(=O)c2c(C)n(-c3ccc(C(=O)O)cc3)c(C)c12,i,nt,i,i,29.0
O=C(C1CCOCC1)N1CC(=O)N2[C@H](C1)[C@@H](c1ccc(-c3ccccc3F)cc1)[C@@H]2CO,i,23,nt,i,i
CC(=O)NCCOc1cccc2ccccc12,i,nt,i,nt,nt
COc1ccc(NC(=O)N(C)C[C@@H]2OCc3ccccc3-c3c(n(C)c4ccccc34)C(=O)N([C@@H](C)CO)C[C@@H]2C)cc1,i,i,i,i,21
CCCC(=O)N1CCC2(CC1)CN(C(=O)C1CCCC1)[C@@H](CO)c1[nH]c3cc(OC)ccc3c12,nt,i,nt,i,i
CC(C)CCNc1ncnc2c1nnn2Cc1ccccc1,i,i,i,i,i
